Test results: ChEMBL document CHEMBL3875203, “Small molecule mimics of DFTamP1, a database designed anti-Staphylococcal peptide” (Bioorg Med Chem, 2017)
≈ marks a conversion by molar mass, not a printed value. Calls of active or inactive are those of the source. No cut-off for these calls is given here.

Legend:
Staphylococcus aureus [1] = assay: Antibacterial activity against methicillin-resistant Staphylococcus aureus USA300 after 20 hrs by microdilution method; format: functional; conditions: USA300, 20 h
In short: (§1)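 MIC = lowest concentration with no detectable growth. pH series run at pH 6.8, 7.4 and 8.0. Daptomycin wells carried 2 mM Ca²⁺. Repeated by different investigators on different dates.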

Pseudomonas aeruginosa [2] = assay: Antibacterial activity against Pseudomonas aeruginosa PAO1 after 20 hrs by microdilution method; format: functional; conditions: PAO1, 20 h
In short: (§2)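 Incubated ~20 h at 37°C, then read at 630 nm. MIC is the lowest concentration with no detectable growth. Daptomycin assays had 2 mM Ca²⁺ added to the medium. Repeated several times by different investigators.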

Escherichia coli [3] = assay: Antibacterial activity against Escherichia coli ATCC 25922 after 20 hrs by microdilution method; format: functional; conditions: ATCC 25922, 20 h; in short: as §2
[4] = Therapeutic index, ratio of HC50 for human RBC to MIC for methicillin-resistant Staphylococcus aureus USA300; conditions: human red blood cells, read-out: TI
In short: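 Supernatant hemoglobin read at 545 nm; 1% Triton X-100 = 100% lysis, untreated = 0%. HL50 divided by USA300 MIC gives the selectivity index.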

Klebsiella pneumoniae = assay: Antibacterial activity against Klebsiella pneumoniae ATCC 13883 after 20 hrs by microdilution method; format: functional; conditions: ATCC 13883, 20 h; in short: as §2
[5] = Retention time of the compound by HPLC method; format: physicochemical
[6] = Hemolytic activity against human RBC after 1 hr; format: ADME, cell-based, Erythrocyte; conditions: human red blood cells
In short: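 Human red blood cells were washed three times in normal saline (800 g, 10 min) and made up as a 2% suspension. After centrifugation, supernatant absorbance was read at 545 nm. Lysis was set at 100% for 1% Triton X-100 and 0% for untreated cells; HL50 is the 50% hemolytic concentration.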

Staphylococcus aureus [7] = assay: Antibacterial activity against methicillin-resistant Staphylococcus aureus USA300 LAC after overnight incubation by broth microdilution method; format: functional; in short: as §1
Escherichia coli [8] = assay: Antibacterial activity against Escherichia coli K-12 after overnight incubation by broth microdilution method; format: functional
Pseudomonas aeruginosa [9] = assay: Antibacterial activity against Pseudomonas aeruginosa PAO1 after overnight incubation by broth microdilution method; format: functional
Staphylococcus aureus [10] = assay: Antibacterial activity against Staphylococcus aureus USA200 after 20 hrs by microdilution method; format: functional; conditions: USA200, 20 h; in short: as §2
Staphylococcus aureus [11] = assay: Antibacterial activity against Staphylococcus aureus Newman after 20 hrs by microdilution method; format: functional; in short: as §2
Staphylococcus aureus [12] = assay: Induction of membrane damage in methicillin-resistant Staphylococcus aureus USA300 measured for 90 mins by propidium iodide staining based fluorescence spectroscopic analysis; format: functional
Staphylococcus aureus [13] = assay: Antibacterial activity against Staphylococcus aureus Mu50 after 20 hrs by microdilution method; format: functional; conditions: Mu50, 20 h; in short: as §2
Staphylococcus aureus [14] = assay: Antibacterial activity against Staphylococcus aureus USA400 after 20 hrs by microdilution method; format: functional; conditions: USA400, 20 h; in short: as §2
Staphylococcus aureus [15] = assay: Antibacterial activity against Staphylococcus aureus UAMS-1 after 20 hrs by microdilution method; format: functional; conditions: UAMS-1, 20 h; in short: as §2
Staphylococcus aureus [16] = assay: Ratio of MIC for methicillin-resistant Staphylococcus aureus USA300 in presence of 100 mM NaCl to MIC for methicillin-resistant Staphylococcus aureus USA300 in absence of 100 mM NaCl; format: functional
In short: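 Broth microdilution MIC against S. aureus USA300 in TSB with and without 100 mM NaCl. Inoculum 10⁶ CFU/mL exponential-phase cells, ~20 h at 37°C, OD630 read-out, no-growth endpoint. Ratio of MIC with salt to MIC without salt.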

Compound | MIC (Staphylococcus aureus [1]) [µM] | MIC (Pseudomonas aeruginosa [2]) [µM] | MIC (Escherichia coli [3]) [µM] | selectivity ratio [4] | MIC (Klebsiella pneumoniae) [µM] | Retention_time [5] [min] | HC50 at 1 h [6] [µM] | MIC (Staphylococcus aureus [7]) [µM] | MIC (Escherichia coli [8]) [µM] | MIC (Pseudomonas aeruginosa [9]) [µM] | MIC (Staphylococcus aureus [10]) [µM] | MIC (Staphylococcus aureus [11]) [µM] | Activity (Staphylococcus aureus [12]) | MIC (Staphylococcus aureus [13]) [µM] | MIC (Staphylococcus aureus [14]) [µM] | MIC (Staphylococcus aureus [15]) [µM] | Ratio (Staphylococcus aureus [16])
CS(=O)(=O)O.CS(=O)(=O)O.NCc1ccc2c(C3(c4c[nH]c5cc(CN)ccc45)CCCCC3)c[nH]c2c1 | 6.2 to 12.5 | > 50 | > 50 | 12 to 24 | > 50 | 10.788 | 75 to 150 | – | – | – | – | – | – | – | – | – | –
H-GLLSLLSLLGKLL-NH2 | – | – | – | – | – | – | – | 3.1 | > 120 | > 120 | – | – | – | – | – | – | –
Brc1cccc(Br)c1C(c1c[nH]c2cc(C3=NCCN3)ccc12)c1c[nH]c2cc(C3=NCCN3)ccc12.CS(=O)(=O)O.CS(=O)(=O)O | 3.1 to 12.5 | > 50 | > 50 | 24 to 48 | > 50 | 11.159 | 150 | – | – | – | 3.1 | 3.1 to 6.2 | Active | 6.2 | 3.1 | 6.2 | –
CS(=O)(=O)O.CS(=O)(=O)O.c1cc2c(C3(c4c[nH]c5cc(C6=NCCN6)ccc45)CCCCC3)c[nH]c2cc1C1=NCCN1 | 6.2 | > 50 | > 50 | 24 to 48 | > 50 | 11.276 | 150 to 300 | 6.2 | > 200 | 100 | 6.2 | 6.2 | Active | 6.2 | 6.2 | 25 | <=2
CS(=O)(=O)O.CS(=O)(=O)O.Clc1cccc(Cl)c1C(c1c[nH]c2cc(C3=NCCN3)ccc12)c1c[nH]c2cc(C3=NCCN3)ccc12 | 6.2 to 12.5 | > 50 | > 50 | 24 to 48 | > 50 | 10.973 | 300 | – | – | – | 12.5 | 12.5 | Active | > 25 | 12.5 | > 25 | <=2
Cl.Clc1cccc(Cl)c1C(c1c[nH]c2ccc(C3=NCCN3)cc12)c1c[nH]c2ccc(C3=NCCN3)cc12 | 12.5 | > 50 | > 50 | > 48 | > 50 | 10.537 | > 600 | – | – | – | – | – | – | – | – | – | –
CC(C)(c1c[nH]c2cc(C3=NCCN3)ccc12)c1c[nH]c2cc(C3=NCCN3)ccc12.CS(=O)(=O)O.CS(=O)(=O)O | 25 | > 50 | > 50 | 33 | > 50 | 10.005 | > 830 | – | – | – | – | – | – | – | – | – | –
CS(=O)(=O)O.CS(=O)(=O)O.Cn1cc(C2(c3cn(C)c4cc(C5=NCCN5)ccc34)CCCCC2)c2ccc(C3=NCCN3)cc21 | 12.5 to 25 | – | – | – | – | – | – | – | – | – | 25 | 12.5 | – | 25 | 12.5 | ≥ 25 | <=2
CCCCCCCCCC(=O)N[C@@H](Cc1c[nH]c2ccccc12)C(=O)N[C@@H](CC(N)=O)C(=O)N[C@@H](CC(=O)O)C(=O)N[C@@H]1C(=O)NCC(=O)N[C@@H](CCCN)C(=O)N[C@@H](CC(=O)O)C(=O)N[C@H](C)C(=O)N[C@@H](CC(=O)O)C(=O)NCC(=O)N[C@H](CO)C(=O)N[C@@H]([C@H](C)CC(=O)O)C(=O)N[C@@H](CC(=O)c2ccccc2N)C(=O)O[C@@H]1C [DAPTOMYCIN] | 0.78 (≈ 1.26 µg/mL) | – | – | – | – | – | – | – | – | – | 0.78 (≈ 1.26 µg/mL) | – | Active | 3.1 (≈ 5.02 µg/mL) | 0.78 (≈ 1.26 µg/mL) | > 12.5 | –
CS(=O)(=O)O.CS(=O)(=O)O.c1ccc(C(c2c[nH]c3cc(C4=NCCN4)ccc23)c2c[nH]c3cc(C4=NCCN4)ccc23)cc1 | 25 | > 50 | > 50 | 24 | > 50 | 10.643 | 600 | – | – | – | – | – | – | – | – | – | –
CS(=O)(=O)O.CS(=O)(=O)O.Clc1ccc(C(c2c[nH]c3cc(C4=NCCN4)ccc23)c2c[nH]c3cc(C4=NCCN4)ccc23)c(Cl)c1 | 3.1 to 6.2 | 25 to 50 | 12.5 | 12 | > 50 | 11.924 | 40 | – | – | – | – | – | – | – | – | – | –
CS(=O)(=O)O.CS(=O)(=O)O.Clc1ccc(C(c2c[nH]c3cc(C4=NCCN4)ccc23)c2c[nH]c3cc(C4=NCCN4)ccc23)cc1 | 3.1 to 6.2 | 25 | > 50 | 24 to 48 | > 50 | 11.491 | 150 | – | – | – | 6.2 | 6.2 | Active | 6.2 | 6.2 | 12.5 | <=2
CCC(CC)(c1c[nH]c2cc(C3=NCCN3)ccc12)c1c[nH]c2cc(C3=NCCN3)ccc12.CS(=O)(=O)O.CS(=O)(=O)O | 6.2 | > 50 | > 50 | 48 | > 50 | 11.015 | 300 | – | – | – | – | – | – | – | – | – | <=2
CS(=O)(=O)O.CS(=O)(=O)O.c1cc2c(C(c3c[nH]c4cc(C5=NCCN5)ccc34)C3CCCCC3)c[nH]c2cc1C1=NCCN1 | 3.1 | > 50 | > 50 | 7 to 14 | > 50 | 11.832 | 20 to 40 | – | – | – | – | – | – | – | – | – | –
CS(=O)(=O)O.CS(=O)(=O)O.c1cc2c(Cc3c[nH]c4cc(C5=NCCN5)ccc34)c[nH]c2cc1C1=NCCN1 | 50 | > 50 | > 50 | 26 | > 50 | 9.215 | 1300 | – | – | – | – | – | – | – | – | – | –
